Laboratory results reported in ChEMBL document CHEMBL1138289, “Synthesis and biological evaluation of fluorescent leishmanicidal analogues of hexadecylphosphocholine (miltefosine) as probes of antiparasite mechanisms” (J Med Chem, 2007).

How the values were obtained:
Leishmania pifanoi = assay: Antileishmanial activity against miltefosine-sensitive Leishmania pifanoi MHOM/VE/60/Ltrod amastigotes by MTT assay; format: functional; details: read-out: LD50 (the source's name)
In short: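 Axenic amastigotes from late exponential phase, washed twice, seeded at 2 × 10^6 parasites mL-1 in growth medium with compound for 120 h at 32 °C. Then washed in Hanks+Glc, given 0.5 mg mL-1 MTT for 2 h at 32 °C, SDS 10% overnight at 37 °C, absorbance 595 nm. Triplicates, repeated at least twice; LD50 (50% proliferation inhibition) with SE.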

Leishmania donovani [1] = assay: Intracellular drug concentration in miltefosine-sensitive Leishmania donovani promastigotes at 7.5 uM after 2 hrs; details: in vivo
Leishmania donovani [2] = assay: Antileishmanial activity against miltefosine-sensitive Leishmania donovani MHOM/ET/67/L82 promastigotes by MTT assay; format: functional; details: read-out: LD50 (the source's name)
In short: (§1)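 Promastigotes from late exponential phase, washed twice, seeded at 2 × 10^6 parasites mL-1 in RPMI with 10% heat-inactivated FCS and 2 mM glutamine, exposed to compound 72 h at 26 °C. Washed in Hanks+Glc, MTT 0.5 mg mL-1 for 2 h at 26 °C, formazan dissolved in 10% SDS overnight at 37 °C, A595. Triplicates, two or more experiments; LD50 with SE.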

Leishmania donovani [3] = assay: Drug level per mg of protein in miltefosine-sensitive Leishmania donovani promastigotes at 15 uM after 2 hrs; format: ADME, organism-based; details: in vivo
In short: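 Late-exponential L. donovani promastigotes (MHOM/ET/67/L82) washed twice in Hanks+Glc, resuspended at 1.5 × 10^7 parasites mL-1 in the same medium with the analogue, incubated 2 h at 26 °C to reach steady intracellular accumulation. Analogue extracted and quantified by HPLC against calibration plots; expressed per mg protein.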

Leishmania donovani [4] = assay: Antileishmanial activity against miltefosine-resistant Leishmania donovani MHOM/ET/67/L82R40 promastigotes by MTT assay; format: functional; details: read-out: LD50 (the source's name); in short: as §1

| Structure (SMILES) | LC50 (Leishmania pifanoi) [µM] | Intracellular concentration (Leishmania donovani [1]) [mM] | LC50 (Leishmania donovani [2]) [µM] | Drug uptake (Leishmania donovani [3]) [nmol/mg] | LC50 (Leishmania donovani [4]) [µM] |
| --- | --- | --- | --- | --- | --- |
| C[N+](C)(C)CCOP(=O)([O-])OCCCCCC#C/C=C/C=C/C=C/c1ccccc1 | 26.5 | 0.7 | 29.6 | 7.6 | > 60 |
| C[N+](C)(C)CCOP(=O)([O-])OCCCCC/C=C/C=C/C=C/C=C/c1ccccc1 | 26 |  | 28.6 |  | > 60 |
| COC(COCCCCCCC/C=C/C=C/C=C/C=C/c1ccccc1)COP(=O)([O-])OCC[N+](C)(C)C (racemic) | 22.5 |  | 9 |  | > 60 |
| CCCCCCCCCCCCCCCCOP(=O)([O-])OCC[N+](C)(C)C [MILTEFOSINE] | 26.3 |  | 12.5 |  | > 60 |
| OCCCCCC#C/C=C/C=C/C=C/c1ccccc1 | > 150 |  | > 150 |  | > 150 |
